Where “and” joins values, the source holds several entries; their conditions need not be identical. Equal entries are not always repeated.
Legend:
[1] = molecular target: T1, NADP-dependent malic enzyme (Rattus norvegicus) (UniProt P13697); test: Effect on rat hepatic Malic enzyme activity 3 days after injection of 10e-6 mol/kg.
T1 sequence (whole entry): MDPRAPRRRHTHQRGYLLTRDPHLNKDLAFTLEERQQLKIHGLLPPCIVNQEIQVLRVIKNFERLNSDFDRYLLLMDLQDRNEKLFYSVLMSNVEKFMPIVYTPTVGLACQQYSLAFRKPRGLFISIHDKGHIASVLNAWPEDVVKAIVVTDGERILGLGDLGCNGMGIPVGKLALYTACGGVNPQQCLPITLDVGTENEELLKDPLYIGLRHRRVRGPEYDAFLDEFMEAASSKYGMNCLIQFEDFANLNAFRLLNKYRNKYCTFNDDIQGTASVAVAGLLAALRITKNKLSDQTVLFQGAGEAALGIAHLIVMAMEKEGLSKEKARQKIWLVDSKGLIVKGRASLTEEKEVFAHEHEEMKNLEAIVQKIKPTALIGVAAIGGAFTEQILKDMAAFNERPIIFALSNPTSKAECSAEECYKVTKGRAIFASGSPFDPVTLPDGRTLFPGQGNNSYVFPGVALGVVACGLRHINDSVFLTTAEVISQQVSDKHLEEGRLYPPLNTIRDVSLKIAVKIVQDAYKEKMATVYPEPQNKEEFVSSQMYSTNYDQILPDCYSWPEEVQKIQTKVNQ
Outline: (§1)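 Liver homogenized in 0.25 M sucrose, 1 mM EDTA, 100 mM Tris pH 7.5, then spun at 2000g and 40000g to give cytoplasmic fraction. Malic enzyme activity followed as NADP+ reduction at 340 nm, normalized to Bradford protein. Reported as increase over vehicle controls, nmol/min per mg protein. Two rats per dose, duplicate assays.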

[2] = molecular target: T1, NADP-dependent malic enzyme (Rattus norvegicus); test: Effect on rat hepatic Malic enzyme activity relative to L-T3.
[3] = molecular target: T2, Glycerol-3-phosphate dehydrogenase [NAD(+)], cytoplasmic (Rattus norvegicus) (UniProt O35077); test: Effect on rat hepatic glycerophosphate dehydrogenase alpha (GPD) activity relative to L-T3.
T2 sequence (whole entry): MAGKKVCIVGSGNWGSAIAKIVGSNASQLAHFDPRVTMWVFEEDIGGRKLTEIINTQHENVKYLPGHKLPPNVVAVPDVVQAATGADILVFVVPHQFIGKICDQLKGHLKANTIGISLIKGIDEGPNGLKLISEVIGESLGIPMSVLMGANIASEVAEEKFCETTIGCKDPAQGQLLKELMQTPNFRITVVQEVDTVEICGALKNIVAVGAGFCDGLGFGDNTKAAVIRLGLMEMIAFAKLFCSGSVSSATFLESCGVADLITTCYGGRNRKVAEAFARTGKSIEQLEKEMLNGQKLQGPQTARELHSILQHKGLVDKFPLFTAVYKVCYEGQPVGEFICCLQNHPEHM

[4] = species: Rattus norvegicus; test: Affinity to rat hepatic nuclei relative to L-T3.; format: functional
Outline: (§2)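 Hepatic nuclear fraction from thyroidectomized rats in 0.25 M sucrose, 1.1 mM MgCl2, 2 mM EDTA, 5 mM DTT, 20 mM Tris pH 7.85 (83 μg DNA/mL). Incubated with [125I]-L-T3 (final 0.075 nM) and competitor at 0.025–100 nM, five to eight concentrations, quadruplicate. Nonspecific binding measured with 1 μM unlabeled T3. IC50 from Hill plot x-intercept; Ki calculated from IC50; relative affinity = Ki(L-T3)/Ki(analogue).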

[5] = (§3) In vitro concentration required to displace [125I]L-T3 from rat hepatic nuclei.
[6] = molecular target: T1, NADP-dependent malic enzyme (Rattus norvegicus); test: Effect on rat hepatic Malic enzyme activity 3 days after injection of 10e-5 mol/kg.; outline: as §1
[7] = test system: Rattus norvegicus; test: Effect on the plasma cholesterol levels after subcutaneous administration of 16 nmol/kg in Dawley rats. p < 0.01; format: functional
Outline: (§4)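 Normal Sprague-Dawley rats (265 ± 10 g) on pellet diet with 2% cholesterol and 1% cholic acid for 7 days, given daily subcutaneous injections at 4–16 nmol/kg. Five rats per group; values in mg/dL ± SD. Significance tested against vehicle-treated cholesterol-diet controls.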

[8] = test system: Rattus norvegicus; test: Effect on the plasma cholesterol levels after subcutaneous administration of 8 nmol/kg in Dawley rats.; format: functional; set-up: unit: mg/dL; outline: as §4
[9] = test system: Rattus norvegicus; test: Effect on the plasma cholesterol levels after subcutaneous administration of 16 nmol/kg in Dawley rats.; format: functional; outline: as §4
[10] = test system: Rattus norvegicus; test: Effect on the plasma cholesterol levels after subcutaneous administration of 4 nmol/kg in Dawley rats.; format: functional; outline: as §4
[11] = species: Rattus norvegicus; test: as §3; format: functional, organism-based; outline: as §2
[12] = molecular target: T2, Glycerol-3-phosphate dehydrogenase [NAD(+)], cytoplasmic (Rattus norvegicus); test: Effect on rat hepatic glycerophosphate dehydrogenase alpha (GPD) activity 3 days after injection of 10e-6 mol/kg.
[13] = molecular target: T2, Glycerol-3-phosphate dehydrogenase [NAD(+)], cytoplasmic (Rattus norvegicus); test: Effect on rat hepatic alpha-glycerophosphate dehydrogenase (GPD) activity 3 days after injection of 10e-6 mol/kg.
[14] = molecular target: T1, NADP-dependent malic enzyme (Rattus norvegicus); test: Effect on rat hepatic malic enzyme(ME) activity relative to L-T3.
[15] = molecular target: T1, NADP-dependent malic enzyme (Rattus norvegicus); test: Effect on rat hepatic malic enzyme(ME) activity 3 days after injection of 10e-6 mol/kg.; outline: as §1
[16] = molecular target: T2, Glycerol-3-phosphate dehydrogenase [NAD(+)], cytoplasmic (Rattus norvegicus); test: Effect on rat hepatic alpha-glycerophosphate dehydrogenase (GPD) activity relative to L-T3.
[17] = molecular target: T2, Glycerol-3-phosphate dehydrogenase [NAD(+)], cytoplasmic (Rattus norvegicus); test: Effect on rat hepatic alpha-glycerophosphate dehydrogenase (GPD) activity 3 days after injection of 10e-5 mol/kg.
[18] = Affinity to rat hepatic nuclei relative to L-T3 (Thyroid receptor).; outline: as §2
[19] = In vitro concentration required to displace [125I]L-T3 from Thyroid receptor of rat hepatic nuclei.; outline: as §2

Compound | ME increase (nM min-1 mg-1) [1] | L-T3 [2] [%] | L-T3 [3] [%] | T3 [4] [%] | ME increase (nM min-1 mg-1) [6] | Activity [8] | Activity [10] | other results
CC(Cc1cc(I)c(Oc2cc(I)c(O)c(I)c2)c(I)c1)C(=O)O (racemic) | 6.8 | 42 | 36 | 12 | 14.7 |  |  | Ki [5]: 13 nM
O=C(O)CCc1cc(I)c(Oc2ccc(O)c(I)c2)c(I)c1 [THYROPROPIC ACID] | 5.5 | 36 | 43 |  | 12.9 | 285 |  | Activity [7]: 202
CC(C(=O)O)c1cc(I)c(Oc2ccc(O)c(I)c2)c(I)c1 (stereo in doubt) |  |  |  |  |  | 147 | 262 | Activity [9]: 119
CC(C(=O)O)c1cc(I)c(Oc2ccc(O)c(I)c2)c(I)c1 (racemic) [listing 1 of 2 here] |  |  |  | 17 |  | 216 | 259 | Ki [11]: 9.03 nM
CC(Cc1cc(I)c(Oc2ccc(O)c(I)c2)c(I)c1)C(=O)O (racemic) | 13.1 | 62 | 77 | 61 | 18.6 |  |  | Ki [5]: 2.56 nM; GDPactivity (nM min-1 mg-1) [12]: 7.8 and 12.1
N[C@@H](Cc1cc(I)c(Oc2ccc(O)c(I)c2)c(I)c1)C(=O)O [LIOTHYRONINE] | 19.5 | 100 | 100 | 100 | 31.8 | 138 | 251 | Activity [9]: 101; GDPactivity (nM min-1 mg-1) [12]: 7.5 and 18.3
CC(C(=O)O)c1cc(I)c(Oc2ccc(O)c(I)c2)c(I)c1 (racemic) [listing 2 of 2 here] |  |  |  |  |  |  |  | GDP activity (nM min-1 mg-1) [13]: 1.5; L-T3 [14]: 41%; ME increase (nM min-1 mg-1) [15]: 5.6; ME increase (nM min-1 mg-1) [2]: 15.5; L-T3 [16]: 31%; GDP activity (nM min-1 mg-1) [17]: 6.6
CC(N)(Cc1cc(I)c(Oc2cc(I)c(O)c(I)c2)c(I)c1)C(=O)O (stereo not given) |  |  |  |  |  |  |  | Relative affinity [18]: 2%; Ki [19]: 63.3 nM
O=C(O)Cc1cc(I)c(Oc2ccc(O)c(I)c2)c(I)c1 [TIRATRICOL] |  |  |  | 199 |  |  |  | GDP activity (nM min-1 mg-1) [13]: 4.8; L-T3 [14]: 69%; ME increase (nM min-1 mg-1) [15]: 13; ME increase (nM min-1 mg-1) [2]: 22.5; L-T3 [16]: 69%; GDP activity (nM min-1 mg-1) [17]: 12.9

Source: ChEMBL document CHEMBL1126251, “alpha-Methylated analogues of triiodothyroalkanoic acids: synthesis and biological activity” (J Med Chem, 1992)
